# According to ChEMBL document CHEMBL1212817, “Design and synthesis of C-2 substituted thiazolo and dihydrothiazolo ring-fused 2-pyridones: pilicides with increased antivirulence activity” (J Med Chem, 2010):
# Target: T1, Chaperone protein PapD (Escherichia coli, UniProt P15319)
# T1 sequence (P15319 whole entry): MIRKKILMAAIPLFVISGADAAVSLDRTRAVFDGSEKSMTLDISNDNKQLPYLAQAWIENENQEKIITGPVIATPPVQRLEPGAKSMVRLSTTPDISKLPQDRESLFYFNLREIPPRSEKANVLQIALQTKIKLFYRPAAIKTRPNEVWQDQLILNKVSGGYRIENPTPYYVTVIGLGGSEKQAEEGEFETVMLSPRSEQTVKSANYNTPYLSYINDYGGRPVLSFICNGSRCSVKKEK
# Assay: Inhibition of Escherichia coli UTI89 PapD chaperon assessed as inhibition of biofilm formation; call rule not given here
# In short: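 Pilus-dependent biofilm assay with whole E. coli UTI89 grown on polyvinylchloride in the presence of pilicide; biofilm amount taken as readout of piliation block. IC50 calculated from 16-32 data points at every concentration.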
row,IC50,SMILES
1,Not Active,COc1ccc(-c2sc3c(C4CC4)c(Cc4cccc5ccccc45)cc(=O)n3c2C(=O)O)cc1
2,Not Active,O=C(c1ccccc1)c1sc2c(C3CC3)c(Cc3cccc4ccccc34)cc(=O)n2c1C(=O)O
3,Not Active,O=C(O)c1c(-c2ccc3[nH]ccc3c2)sc2c(C3CC3)c(Cc3cccc4ccccc34)cc(=O)n12

# Tested on: Escherichia coli
# Assay: Antibacterial activity against Escherichia coli UTI89 assessed as number of wells with agglutination by hemagglutinination assay
# Assay type: functional
# In short: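 UTI89 grown with pilicide at 250 μM; culture piliation then scored by hemagglutination titer, expressed as number of wells with agglutination (2ⁿ); value is the average of duplicate runs.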
row,SMILES,Activity
1,O=C(O)c1c(-c2ccccc2)sc2c(C3CC3)c(Cc3cccc4ccccc34)cc(=O)n12,4.5
2,Cc1cccc(-c2sc3c(C4CC4)c(Cc4cccc5ccccc45)cc(=O)n3c2C(=O)O)c1,3
3,O=C(O)c1c(-c2ccsc2)sc2c(C3CC3)c(Cc3cccc4ccccc34)cc(=O)n12,3.5
4,O=C(O)c1c(Cc2ccccc2)sc2c(C3CC3)c(Cc3cccc4ccccc34)cc(=O)n12,3
